Data reported in ChEMBL document CHEMBL1138710, “A nonhydrolyzable analogue of phosphotyrosine, and related aryloxymethano- and aryloxyethano-phosphonic acids as motifs for inhibition of phosphatases” (Bioorg Med Chem Lett, 2004).

What was measured:
[1] = target: Alkaline phosphatase (Escherichia coli K-12) (UniProt P00634); assay: Inhibition constant for Escherichia coli alkaline phosphatase at pH 9
Summary of the method: (§1)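 Competitive inhibition kinetics with p-nitrophenyl phosphate as substrate at 25°C, in 100 mM TRIS, 1 mM ZnCl2, 1 mM MgCl2, pH 9.0. Ki (mM) was derived from the competitive inhibition rate equation.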

Homo sapiens [2] = species: Homo sapiens; assay: Inhibition constant for human placental alkaline phosphatase at pH 9; summary of the method: as §1
[3] = target: Secreted effector protein (Yersinia pestis) (UniProt O68720); assay: Inhibition constant for YOP protein tyrosine phosphatase at pH 6.6
Summary of the method: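 Competitive Ki (mM) measured at 25°C against p-nitrophenyl phosphate substrate, in 100 mM succinate, 150 mM NaCl, pH 6.6.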

[4] = target: T1, Serine/threonine-protein phosphatase (Enterobacteria phage lambda) (UniProt P03772); assay: Inhibition constant for lambda protein phosphatase in presence of [Mn2+] at 5 mM pH 7.3
T1 sequence (whole entry): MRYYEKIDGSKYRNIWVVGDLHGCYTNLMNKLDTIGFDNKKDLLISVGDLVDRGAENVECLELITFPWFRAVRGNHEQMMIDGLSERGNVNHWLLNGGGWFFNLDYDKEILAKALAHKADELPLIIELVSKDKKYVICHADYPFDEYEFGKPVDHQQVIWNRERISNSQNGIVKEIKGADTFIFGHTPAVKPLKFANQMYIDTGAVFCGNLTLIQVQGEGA

[5] = Inhibition constant protein phosphatase 2C in presence of [Mn2+] at 5 mM pH 7.5
Summary of the method: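 Competitive inhibition kinetics with p-nitrophenyl phosphate substrate (Km 1.1 mM under these conditions) at 25°C, in 100 mM TRIS, 5 mM MnCl2, 1 mM DTT, pH 7.5. Ki (mM) was derived from the competitive inhibition rate equation.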

[6] = Inhibition constant for protein phosphatase 2C in presence of [Mn2+] at 1 mM pH 7.5
Summary of the method: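 Kinetics at 25°C with p-nitrophenyl phosphate substrate in 100 mM TRIS, 1 mM MnCl₂, 1 mM DTT, pH 7.5. Mn²⁺ was lowered from 5 mM for compounds precipitating at that level. Substrate Km was 1.1 mM and matched within error at both Mn²⁺ levels. Ki (mM) from a competitive inhibition model.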

[7] = target: Alkaline phosphatase (Escherichia coli K-12) (UniProt P00634); assay: Inhibition constant for Escherichia coli alkaline phosphatase at pH 9; No reduction in rate
Homo sapiens [8] = species: Homo sapiens; assay: Inhibition constant for human placental alkaline phosphatase at pH 9; No reduction in rate

Chain of Alkaline phosphatase (Escherichia coli K-12) (P00634 whole entry): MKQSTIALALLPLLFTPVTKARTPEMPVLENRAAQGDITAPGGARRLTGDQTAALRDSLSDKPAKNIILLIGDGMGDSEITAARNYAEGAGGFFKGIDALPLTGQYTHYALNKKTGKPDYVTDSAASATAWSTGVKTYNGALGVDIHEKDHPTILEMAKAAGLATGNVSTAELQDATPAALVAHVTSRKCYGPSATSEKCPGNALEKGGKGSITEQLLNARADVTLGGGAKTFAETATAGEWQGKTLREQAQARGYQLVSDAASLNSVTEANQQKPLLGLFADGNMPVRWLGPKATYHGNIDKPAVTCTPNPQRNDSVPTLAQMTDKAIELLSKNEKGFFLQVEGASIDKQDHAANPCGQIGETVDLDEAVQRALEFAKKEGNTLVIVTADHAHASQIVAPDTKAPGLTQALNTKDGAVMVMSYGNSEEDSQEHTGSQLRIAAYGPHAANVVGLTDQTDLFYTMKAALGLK

SMILES	Inhibition [1] [mM]	Inhibition (Homo sapiens [2]) [mM]	Inhibition [3] [mM]	Inhibition [4]	Inhibition [5]	Inhibition [6] [mM]	Inhibition [7]	Inhibition (Homo sapiens [8])
O=P(O)(O)COc1ccc2ccccc2c1	4	1.1	6.3	Precipitation	Precipitation			
O=P(O)(O)CCOc1ccccc1	0.1	0.11	2.17	0.05 mM		0.4		
O=P(O)(O)CSc1ccccc1	0.04	0.13	4.6	0.33 mM		0.17		
O=C(O)Cc1ccc(OCCP(=O)(O)O)cc1	0.6	0.14	19	0.12 mM	0.23 mM			
N[C@@H](Cc1ccc(OCP(=O)(O)O)cc1)C(=O)O	5	1.7	21	0.02 mM	0.76 mM			
N[C@H](Cc1ccc(OCP(=O)(O)O)cc1)C(=O)O	4.8	1.85	0.63	0.03 mM	0.34 mM			
O=P(O)(O)COc1ccccc1		0.9	5	0.27 mM		0.32	No inhibition	
O=C(O)Cc1ccc(OCP(=O)(O)O)cc1	5.1		12	0.19 mM	0.13 mM			No inhibition
O=P(O)(O)CCSc1ccccc1	0.9	0.69	10	0.14 mM		0.3		
O=C(O)c1cccc2cc(OCP(=O)(O)O)ccc12	4.2	3.4	2.2	0.03 mM	0.06 mM			
